Molecules are shown by their SMILES. pIC50: −log10 of the molar value.

Inhibition and IC50 data for 19 compounds are collected here from ChEMBL document CHEMBL5335771, “Thioxanthenone-based derivatives as multitarget therapeutic leads for Alzheimer's disease” (Eur J Med Chem, 2023).

Test [1] deals with T1, Microtubule-associated protein tau (Homo sapiens, UniProt P10636). Briefly: Inhibition of tau (unknown origin) aggregation expressed in Escherichia coli BL21 (DE3) at 10 uM relative to control. The procedure, abridged:
(§1)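 E. coli BL21(DE3) carrying pTARA (T7 RNA polymerase under PBAD) and pRKT42 (four-repeat tau) grown at 37 °C in M9 with 0.5% glucose, antibiotics and 250 μM ThS to OD600 0.6. […] ThS fluorescence ex 430/em 485 nm, normalized to tau-expressing cells (100%) and non-expressing cells (0%); OD600 checked for growth.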
Target sequence in this assay (P10636 whole entry): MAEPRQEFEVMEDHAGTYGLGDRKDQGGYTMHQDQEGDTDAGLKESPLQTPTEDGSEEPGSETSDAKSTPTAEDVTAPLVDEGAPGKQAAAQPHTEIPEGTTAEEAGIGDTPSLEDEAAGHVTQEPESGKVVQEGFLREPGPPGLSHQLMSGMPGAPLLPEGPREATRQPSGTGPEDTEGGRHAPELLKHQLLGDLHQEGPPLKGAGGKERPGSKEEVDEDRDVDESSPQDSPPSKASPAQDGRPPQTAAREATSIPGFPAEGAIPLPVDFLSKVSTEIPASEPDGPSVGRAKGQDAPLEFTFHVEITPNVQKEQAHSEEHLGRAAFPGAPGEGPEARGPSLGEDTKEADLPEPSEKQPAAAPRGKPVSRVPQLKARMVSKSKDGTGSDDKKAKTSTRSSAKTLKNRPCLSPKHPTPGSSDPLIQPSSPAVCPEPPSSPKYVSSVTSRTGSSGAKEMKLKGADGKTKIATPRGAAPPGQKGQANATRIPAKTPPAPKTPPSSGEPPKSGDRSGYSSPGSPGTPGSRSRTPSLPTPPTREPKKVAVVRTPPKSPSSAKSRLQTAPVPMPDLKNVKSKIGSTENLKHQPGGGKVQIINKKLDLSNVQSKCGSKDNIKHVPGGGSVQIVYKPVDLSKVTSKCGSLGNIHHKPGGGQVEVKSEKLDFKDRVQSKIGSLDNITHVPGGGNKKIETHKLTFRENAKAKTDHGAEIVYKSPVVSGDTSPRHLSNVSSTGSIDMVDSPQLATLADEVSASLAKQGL

The target of test [2] is Amyloid-beta precursor protein (Homo sapiens, UniProt P05067). Briefly: Inhibition of amyloid beta 40 peptide (unknown origin) aggregation incubated for 2 hr by ThT fluorescence based spectrofluorimetric analysis. The procedure, abridged:
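Aβ40 peptide aggregation enhanced with 2% HFIP; thioflavin T fluorescence read-out; run in triplicate.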

The target in test [3] is T1, Microtubule-associated protein tau. Kind of test: Inhibition of PHF6 peptide (unknown origin) aggregation at 10 uM measured after 3 hrs by thioflavin T fluorescence based fluorimetric analysis relative to control.
Target sequence in this assay (P10636 whole entry, looked up): as the sequence (P10636 whole entry) above
For test [4] the target is unchanged. Kind of test: Inhibition of tau (unknown origin) aggregation expressed in Escherichia coli BL21 (DE3). The method, boiled down:
as §1
Target sequence in this assay (P10636 whole entry): as above

Test [5] has as its target Cholinesterase (Equus caballus, UniProt P81908). Briefly: Inhibition of equine serum BChE using butyrylthiocholine iodide as substrate preincubated for 20 mins followed by substrate addition by DTNB reagent based Ellman's method. The class given is cell-free.
Test [6] deals with Acetylcholinesterase (Homo sapiens, UniProt P22303). Briefly: Inhibition of human recombinant AChE using acetylthiocholine iodide as substrate preincubated for 20 mins followed by substrate addition by DTNB reagent based Ellman's method.
Acetylcholinesterase (Homo sapiens, UniProt P22303), sequence (P22303 whole entry): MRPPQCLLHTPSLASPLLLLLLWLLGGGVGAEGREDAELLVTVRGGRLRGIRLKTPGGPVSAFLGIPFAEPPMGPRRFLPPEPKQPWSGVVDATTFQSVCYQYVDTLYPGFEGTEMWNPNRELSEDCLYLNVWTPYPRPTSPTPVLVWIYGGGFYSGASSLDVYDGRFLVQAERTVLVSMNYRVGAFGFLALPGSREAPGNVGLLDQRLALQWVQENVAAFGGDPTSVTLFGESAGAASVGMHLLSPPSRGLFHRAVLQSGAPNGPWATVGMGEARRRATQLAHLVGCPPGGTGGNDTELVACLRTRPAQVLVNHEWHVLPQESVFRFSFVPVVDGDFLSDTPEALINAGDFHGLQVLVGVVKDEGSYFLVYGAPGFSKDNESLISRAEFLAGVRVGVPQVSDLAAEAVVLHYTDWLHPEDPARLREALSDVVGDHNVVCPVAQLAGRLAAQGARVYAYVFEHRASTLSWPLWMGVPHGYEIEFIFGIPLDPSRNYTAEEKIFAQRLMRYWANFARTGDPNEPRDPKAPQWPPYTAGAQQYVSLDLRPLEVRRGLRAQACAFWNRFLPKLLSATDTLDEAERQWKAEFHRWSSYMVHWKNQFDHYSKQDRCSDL
Test [7] deals with Cholinesterase (Homo sapiens, UniProt P06276). Kind of test: Inhibition of human recombinant BChE using acetylthiocholine iodide as substrate preincubated for 20 mins followed by substrate addition by DTNB reagent based Ellman's method. The procedure, abridged:
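Human BChE was assayed by the Ellman spectrophotometric method. IC50 values are means of three independent experiments, each run in triplicate.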
In general terms: DTNB colorimetry detects thiols as they appear.

Test [8] concerns the target Acetylcholinesterase (Electrophorus electricus, UniProt O42275). Briefly: Inhibition of electric eel AChE using acetylthiocholine iodide as substrate preincubated for 20 mins followed by substrate addition by DTNB reagent based Ellman's method.

Cholinesterase (Homo sapiens, UniProt P06276), sequence (P06276 whole entry): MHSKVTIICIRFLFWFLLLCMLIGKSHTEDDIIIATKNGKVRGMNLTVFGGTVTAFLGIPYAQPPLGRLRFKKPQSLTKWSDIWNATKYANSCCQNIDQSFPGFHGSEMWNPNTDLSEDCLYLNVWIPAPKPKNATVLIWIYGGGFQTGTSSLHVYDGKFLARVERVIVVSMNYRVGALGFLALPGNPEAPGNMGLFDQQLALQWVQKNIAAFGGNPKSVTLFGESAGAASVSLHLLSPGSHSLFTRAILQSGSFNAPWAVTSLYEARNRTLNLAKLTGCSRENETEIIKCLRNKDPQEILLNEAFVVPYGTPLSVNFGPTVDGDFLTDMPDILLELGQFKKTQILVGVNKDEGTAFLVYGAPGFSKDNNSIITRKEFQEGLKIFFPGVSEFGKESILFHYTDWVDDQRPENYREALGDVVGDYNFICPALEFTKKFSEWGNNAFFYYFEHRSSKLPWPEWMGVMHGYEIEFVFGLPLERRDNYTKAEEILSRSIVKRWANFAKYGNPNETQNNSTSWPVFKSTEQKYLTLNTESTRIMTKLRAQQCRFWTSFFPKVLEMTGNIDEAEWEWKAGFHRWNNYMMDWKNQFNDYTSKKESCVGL
Cholinesterase (Equus caballus, UniProt P81908), sequence (P81908 whole entry): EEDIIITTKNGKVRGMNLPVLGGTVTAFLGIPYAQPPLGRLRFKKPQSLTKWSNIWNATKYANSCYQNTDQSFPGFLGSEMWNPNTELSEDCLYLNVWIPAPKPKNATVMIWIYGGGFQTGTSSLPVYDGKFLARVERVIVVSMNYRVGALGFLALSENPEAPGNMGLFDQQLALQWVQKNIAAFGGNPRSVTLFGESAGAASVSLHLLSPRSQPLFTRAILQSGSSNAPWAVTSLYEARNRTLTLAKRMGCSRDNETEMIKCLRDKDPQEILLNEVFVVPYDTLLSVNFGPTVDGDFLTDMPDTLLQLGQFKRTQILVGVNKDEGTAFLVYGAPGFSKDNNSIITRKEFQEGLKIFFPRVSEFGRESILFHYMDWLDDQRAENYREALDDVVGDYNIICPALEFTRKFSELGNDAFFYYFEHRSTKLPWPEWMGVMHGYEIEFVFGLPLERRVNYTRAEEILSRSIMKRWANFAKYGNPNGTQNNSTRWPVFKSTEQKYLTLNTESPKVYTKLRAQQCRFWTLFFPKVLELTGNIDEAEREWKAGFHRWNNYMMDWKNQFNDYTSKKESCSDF
Acetylcholinesterase (Electrophorus electricus, UniProt O42275), sequence (O42275 whole entry): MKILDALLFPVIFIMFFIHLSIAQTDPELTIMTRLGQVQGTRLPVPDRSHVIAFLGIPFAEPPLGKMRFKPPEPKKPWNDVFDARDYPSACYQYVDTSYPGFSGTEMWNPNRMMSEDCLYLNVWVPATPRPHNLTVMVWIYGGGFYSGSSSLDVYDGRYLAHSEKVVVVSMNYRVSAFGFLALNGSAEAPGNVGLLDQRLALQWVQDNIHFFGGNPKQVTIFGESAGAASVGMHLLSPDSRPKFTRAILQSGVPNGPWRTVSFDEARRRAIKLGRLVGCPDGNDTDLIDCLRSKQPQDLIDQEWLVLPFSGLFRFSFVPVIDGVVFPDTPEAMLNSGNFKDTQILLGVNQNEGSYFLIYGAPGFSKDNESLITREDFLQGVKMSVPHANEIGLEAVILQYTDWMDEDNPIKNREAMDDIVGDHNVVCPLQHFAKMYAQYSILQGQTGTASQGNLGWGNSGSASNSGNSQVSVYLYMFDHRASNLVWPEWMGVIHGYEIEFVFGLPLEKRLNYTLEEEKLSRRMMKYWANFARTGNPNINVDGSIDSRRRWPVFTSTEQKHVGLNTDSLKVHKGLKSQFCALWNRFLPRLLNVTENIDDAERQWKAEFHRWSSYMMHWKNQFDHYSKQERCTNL
Amyloid-beta precursor protein, sequence (P05067 whole entry): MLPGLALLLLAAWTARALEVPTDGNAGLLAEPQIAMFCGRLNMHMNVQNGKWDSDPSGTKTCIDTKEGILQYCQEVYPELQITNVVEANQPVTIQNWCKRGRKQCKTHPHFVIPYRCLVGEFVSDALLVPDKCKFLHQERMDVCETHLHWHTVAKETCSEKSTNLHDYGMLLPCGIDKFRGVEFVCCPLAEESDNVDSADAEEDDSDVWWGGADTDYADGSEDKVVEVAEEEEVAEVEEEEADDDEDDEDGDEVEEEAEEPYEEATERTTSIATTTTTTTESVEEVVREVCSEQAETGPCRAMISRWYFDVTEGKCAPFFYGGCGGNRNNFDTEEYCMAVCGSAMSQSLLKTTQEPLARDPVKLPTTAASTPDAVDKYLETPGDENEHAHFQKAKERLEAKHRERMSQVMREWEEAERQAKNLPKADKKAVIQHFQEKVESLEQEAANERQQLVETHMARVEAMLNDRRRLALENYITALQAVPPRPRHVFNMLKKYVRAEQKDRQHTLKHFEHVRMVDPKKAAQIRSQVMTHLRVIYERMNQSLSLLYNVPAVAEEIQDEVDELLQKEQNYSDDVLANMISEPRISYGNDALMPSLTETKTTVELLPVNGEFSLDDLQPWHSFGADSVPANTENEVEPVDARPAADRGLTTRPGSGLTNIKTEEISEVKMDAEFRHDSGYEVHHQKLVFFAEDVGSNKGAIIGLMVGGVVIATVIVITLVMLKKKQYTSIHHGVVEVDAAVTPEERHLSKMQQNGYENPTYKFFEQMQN

`COc1ccc2sc3c([N+](=O)[O-])ccc(NC[C@@H]4CCCN5CCCC[C@H]45)c3c(=O)c2c1`: in test [1], the inhibition (as a rule, how much of the control response was suppressed) is 32%. For the same compound, the pIC50 (in general, the IC50 on a negative log10 scale, so that one unit is a factor of ten) in test [2] is 4.96.
As to `CCN(CC)CCCNc1ccc(N)c2sc3ccc(OC)cc3c(=O)c12`, the inhibition in test [1] was 24%; in test [3], over 80%. The pIC50 in test [2] was 4.68.
Turning to `Cc1ccc(NCCC[C@@H]2CCCN3CCCC[C@H]23)c2c(=O)c3ccccc3oc12`, the pIC50 is 4.64 in test [4]; 6.43 in test [5]; 5.06 in test [6]; 6.52 in test [7]; 4.89 in test [2]; 6.85 in test [8].
In test [1], `Cc1ccc(NC[C@@H]2CCCN3CCCC[C@H]23)c2c(=O)c3ccccc3oc12` showed an inhibition of 35%. The negative-log IC50 (pIC50) in test [2] was 4.32.
`Nc1ccc(NC[C@@H]2CCCN3CCCC[C@H]23)c2c(=O)c3ccccc3sc12`: the pIC50 in test [4] was 5.07; in test [2] it was 4.85.
In test [1], `Cc1ccc(NCCC[C@@H]2CCCN3CCCC[C@H]23)c2c(=O)c3ccccc3sc12` yielded an inhibition of 26%. In test [2], the pIC50 is 5.37.
On to `Cc1ccc(NC[C@@H]2CCCN3CCCC[C@H]23)c2c(=O)c3cc(O)ccc3sc12`, for which the pIC50 in test [4] is 5.04; in test [2], 5.23.
Compound `COc1ccc2sc3c(N)ccc(NCC[C@@H]4CCCN5CCCC[C@H]45)c3c(=O)c2c1` registered an inhibition in test [1] of 33%. Also, the negative logarithm of the IC50 (pIC50) in test [5] was 6.82; in test [6] it was 5.62; in test [7], 6.00; in test [2], 4.89; in test [8] it was 5.72.
The compound `Nc1ccc(NCCC[C@@H]2CCCN3CCCC[C@H]23)c2c(=O)c3ccccc3sc12` had an inhibition in test [1] of 26%. Besides, the pIC50 in test [2] is 5.89.
As to `CCCN(SC[C@H]1CCCN2CCCC[C@H]12)C1=C(Cl)C(=O)c2ccccc2C1=O`, in test [2], the pIC50 is 4.21.
`CCN(CC)CCCNc1ccc([N+](=O)[O-])c2sc3ccc(OC)cc3c(=O)c12`: the pIC50 was 5.32 in test [4] and 4.77 in test [2].
As to `COc1ccc2sc3c(C)ccc(NC[C@@H]4CCCN5CCCC[C@H]45)c3c(=O)c2c1`, the pIC50 was 5.26 in test [4] and 5.37 in test [2].
In the case of `Cc1ccc(NCCCSC[C@@H]2CCCN3CCCC[C@H]23)c2c(=O)c3ccccc3sc12`, the pIC50 in test [4] is 4.70; in test [5] it was 7.06; in test [6], 5.11; in test [7], 8.15; in test [2], 5.37; in test [8], 6.74.
With `Cc1ccc(NCCC[C@@H]2CCCN3CCCC[C@H]23)c2c(=O)c3cc(O)ccc3sc12`, the pIC50 was 5.14 in test [4] and 5.54 in test [2]. Further, in test [3], the inhibition is over 80%.
As to `O=c1c2ccccc2sc2c([N+](=O)[O-])ccc(NC[C@@H]3CCCN4CCCC[C@H]34)c12`, the figures for the pIC50 in test [4] and in test [2] were 4.82 and 4.70, respectively.
Take `COc1ccc2sc3c([N+](=O)[O-])ccc(NCCC[C@@H]4CCCN5CCCC[C@H]45)c3c(=O)c2c1`: the pIC50 is 5.52 in test [4]; 5.70 in test [5]; 5.76 in test [6]; 5.14 in test [7]; 5.10 in test [2]; 6.92 in test [8].
As to `Cc1ccc(NCC[C@@H]2CCCN3CCCC[C@H]23)c2c(=O)c3cc(O)ccc3sc12`, the negative-log IC50 (pIC50) in test [4] was 5.05; in test [5], 6.80; in test [6] it was 5.37; in test [7], 6.05; in test [2] it was 5.62; in test [8], 5.49.
On to `COc1ccc2sc3c([N+](=O)[O-])ccc(NCC[C@@H]4CCCN5CCCC[C@H]45)c3c(=O)c2c1`, for which the pIC50 in test [4] was 5.16; in test [5] it was 6.82; in test [6], 5.32; in test [7], 5.74; in test [2] it was 5.04; in test [8] it was 5.64.
Turning to `COc1ccc2sc3c(C)ccc(NCC[C@@H]4CCCN5CCCC[C@H]45)c3c(=O)c2c1`, the negative-log IC50 (pIC50) in test [4] was 4.85; in test [5], 6.85; in test [6] it was 5.44; in test [7] it was 6.15; in test [2], 5.62; in test [8], 5.29.
